According to ChEMBL document CHEMBL2321666, “Discovery of a Series of Thiazole Derivatives as Novel Inhibitors of Metastatic Cancer Cell Migration and Invasion” (ACS Med Chem Lett, 2013):
Activity calls are given as the source filed them. No cut-off for these calls is given here.

What was measured:
MDA-MB-231 [1] = test: Inhibition of cell migration in human MDA-MB-231 cells assessed as total number of cells at 10 uM after 24 hrs by transwell migration assay relative to control; values are per cent of control; details: MDA-MB-231, 24 h
MDA-MB-231 [2] = test: Cytotoxicity against human MDA-MB-231 cells assessed as colony formation at 10 uM after 2 weeks relative to control; type: cell-based; details: mda-mb-231, 336 h
Procedure, shortened: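 Clonogenic assay: MDA-MB-231 cells grown for 14 days in six-well plates with or without 10 μM compound. Colony formation expressed as % of DMSO vehicle control.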

HeLa [3] = test: Inhibition of cell migration in human HeLa cells assessed as total number of cells at 10 uM after 24 hrs by transwell migration assay relative to control; type: functional
MDA-MB-231 [4] = test: Inhibition of cell migration in human MDA-MB-231 cells assessed as total number of cells after 24 hrs by transwell migration assay; type: functional, cell-based; details: for IC50: MDA-MB-231, 24 h
Procedure, shortened: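 Dose-response transwell migration in MDA-MB-231 cells: 2.5 × 10^4 cells in serum-free upper chamber, 5% FBS in the lower chamber.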

MDA-MB-231 [5] = test: Inhibition of cell invasion in human MDA-MB-231 cells assessed as total number of cells at 10 uM after 24 hrs by matrigel invasion assay relative to control; type: functional; details: MDA-MB-231, 24 h
HeLa [6] = test: Cytotoxicity against human HeLa cells assessed as colony formation at 10 uM after 2 weeks relative to control; type: cell-based; details: 336 h
A549 = test: Inhibition of cell migration in human A549 cells assessed as total number of cells at 10 uM after 24 hrs by transwell migration assay relative to control; type: functional; details: A549, 24 h
MDA-MB-231 [7] = test: Reduction of fascin localization in actin-rich membrane protrusion in human MDA-MB-231 cells at 10 uM by immuno fluorescence microscopic analysis; type: functional, cell-based
MDA-MB-231 [8] = test: Inhibition of serum-induced actin-rich membrane protrusion in human MDA-MB-231 cells assessed as reduction of f-actin intensity at 10 uM after overnight incubation by fluorescent microscopic analysis; type: functional
Procedure, shortened: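 MDA-MB-231 cells serum-starved with or without 10 μM compound, then serum-stimulated for 2 h to induce actin-rich membrane protrusions. F-actin was stained and imaged by fluorescence microscopy, and f-actin intensity was quantified against DMSO-treated cells.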

| SMILES | level, % of control at 10 µM (MDA-MB-231 [1]) [%] | Activity (MDA-MB-231 [2]) [%] | also measured |
| --- | --- | --- | --- |
| CCCCCC(=O)N(C)c1nc(-c2ccccc2)cs1 | 71.4 | 127.5 | – |
| Cc1ccc(-c2csc(NC(=O)c3cccs3)n2)c(C)c1 | 40.9 | 67.5 | – |
| CN(C(=O)C1CCCC1)c1nc(-c2ccccc2)cs1 | 54.3 | 132.4 | – |
| O=C(Nc1nc(-c2ccccc2)cs1)c1ccc(Br)cc1 | 103 | 98.6 | – |
| COc1cc(OC)c(-c2csc(NC(=O)c3ccccc3)n2)c(OC)c1 | 59.2 | 108.8 | – |
| O=C(Nc1nc(-c2ccccc2)cs1)c1ccncc1 | 32.3 | 95.5 | inhibition at 10 µM (HeLa [3]): 60%; IC50 (MDA-MB-231 [4]): 2870 nM; inhibition at 10 µM (MDA-MB-231 [5]): 40% |
| O=C(Nc1nc(-c2ccccc2)cs1)c1ccco1 | 88 | 98.8 | – |
| COc1cc(OC)c(-c2csc(N(C)C(=O)c3ccccc3)n2)c(OC)c1 | 91.5 | 110.4 | – |
| Cn1c(-c2ccccc2)cs/c1=N/C(=O)c1cccs1 | 43.3 | 85 | – |
| Cn1c(-c2ccccc2)cs/c1=N/C(=O)c1ccccc1 | 13 | 25.2 | inhibition at 10 µM (HeLa [3]): 60%; IC50 (MDA-MB-231 [4]): 189 nM; inhibition at 10 µM (MDA-MB-231 [5]): 40%; Activity (HeLa [6]): Toxic |
| Cc1ccc(-c2csc(NC(=O)c3ccccc3)n2)c(C)c1 | 33.7 | 85 | inhibition at 10 µM (HeLa [3]): 60%; IC50 (MDA-MB-231 [4]): 839 nM; inhibition at 10 µM (MDA-MB-231 [5]): 40% |
| Cn1c(-c2ccccc2)cs/c1=N/C(=O)c1ccco1 | 77.6 | 107.3 | – |
| Cc1ccc(-c2csc(N(C)C(=O)c3cccs3)n2)c(C)c1 | 72.2 | 97.7 | – |
| CN(C(=O)c1ccc(Br)cc1)c1nc(-c2ccccc2)cs1 | 78.2 | 107.7 | – |
| CN(C(=O)c1ccccc1)c1nc(-c2ccccc2)cs1 | 39.2 | 123.4 | inhibition at 10 µM (HeLa [3]): 60%; IC50 (MDA-MB-231 [4]): 366 nM; inhibition at 10 µM (MDA-MB-231 [5]): 40% |
| COc1ccc(C(=O)Nc2nc(-c3ccccc3)cs2)cc1OC | 18.6 | 57.3 | – |
| Cc1ccc(-c2cs/c(=N/C(=O)c3ccccc3)n2C)c(C)c1 | 14.3 | 120.9 | inhibition at 10 µM (A549): 80%; inhibition at 10 µM (HeLa [3]): 80%; Activity (MDA-MB-231 [7]): Active; inhibition (MDA-MB-231 [4]): Dose-dependent effect; IC50 (MDA-MB-231 [4]): 176 nM; inhibition at 10 µM (MDA-MB-231 [8]): 55%; inhibition at 10 µM (MDA-MB-231 [5]): 60%; Activity (HeLa [6]): 85% |
| COc1cc(C(=O)Nc2nc(-c3ccccc3)cs2)cc(OC)c1OC | 46.5 | 80.9 | – |
| COc1ccc(C(=O)N(C)c2nc(-c3ccccc3)cs2)cc1OC | 43.5 | 97.1 | – |
| COc1cc(OC)c(-c2cs/c(=N/C(=O)c3ccccc3)n2C)c(OC)c1 | 40.6 | 94 | – |

| SMILES | level, % of control at 10 µM (MDA-MB-231 [1]) [%] | Activity (MDA-MB-231 [2]) [%] | also measured |
| --- | --- | --- | --- |
| Cn1c(-c2ccccc2)cs/c1=N/C(=O)c1cccnc1 | 62 | 111.5 | – |
| CCn1c(-c2ccccc2)cs/c1=N/C(=O)c1cccs1 | 32.1 | 97.7 | inhibition at 10 µM (HeLa [3]): 60%; IC50 (MDA-MB-231 [4]): 2080 nM; inhibition at 10 µM (MDA-MB-231 [5]): 40%; Activity (HeLa [6]): 45% |
| O=C(Nc1nc(-c2ccccc2)cs1)C1CCCC1 | 68.2 | 99.8 | – |
| O=C(Nc1nc(-c2ccccc2)cs1)c1ccc(Cl)cc1 | 78 | 95 | – |
| CCN(C(=O)c1ccco1)c1nc(-c2ccccc2)cs1 | 54.5 | 96.5 | – |
| CCCCCCCCCCCC(=O)Nc1nc(-c2ccccc2)cs1 | 28.3 | 71.5 | inhibition at 10 µM (HeLa [3]): 60%; IC50 (MDA-MB-231 [4]): 1010 nM; inhibition at 10 µM (MDA-MB-231 [5]): 40%; Activity (HeLa [6]): Non-toxic |
| Cc1ccc(-c2csc(N)n2)c(C)c1 | 45.5 | 110.9 | – |
| COc1ccc(C(=O)/N=c2/scc(-c3ccccc3)n2C)cc1OC | 35.9 | 40.9 | – |
| Nc1nc(-c2ccccc2)cs1 | 86 | 103.6 | – |
| Cn1c(-c2ccccc2)cs/c1=N/C(=O)c1ccc(Cl)cc1 | 28.1 | 98.2 | inhibition at 10 µM (HeLa [3]): 60%; IC50 (MDA-MB-231 [4]): 1120 nM; inhibition at 10 µM (MDA-MB-231 [5]): 40% |
| CCCCCCCCCCCC(=O)N(C)c1nc(-c2ccccc2)cs1 | 80 | 111.1 | – |
| Cn1c(-c2ccccc2)cs/c1=N/C(=O)c1ccc(Br)cc1 | 59.7 | 63.8 | – |
| Cc1ccc(-c2cs/c(=N/C(=O)c3cccs3)n2C)c(C)c1 | 37.1 | 102.3 | – |
| O=C(Nc1nc(-c2ccccc2)cs1)c1ccccc1 | 31.3 | 105.2 | inhibition at 10 µM (HeLa [3]): 60%; IC50 (MDA-MB-231 [4]): 1290 nM; inhibition at 10 µM (MDA-MB-231 [5]): 40% |
| CCCCCC(=O)Nc1nc(-c2ccccc2)cs1 | 75.2 | 90.7 | – |
| O=C(Nc1nc(-c2ccccc2)cs1)c1cccs1 | 34.5 | 85.9 | inhibition at 10 µM (HeLa [3]): 60%; IC50 (MDA-MB-231 [4]): 2490 nM; inhibition at 10 µM (MDA-MB-231 [5]): 40% |
| CN(C(=O)C1CCCCC1)c1nc(-c2ccccc2)cs1 | 72.7 | 97.5 | – |
| COc1cc(C(=O)/N=c2/scc(-c3ccccc3)n2C)cc(OC)c1OC | 26.5 | 75.4 | – |
| O=C(Nc1nc(-c2ccccc2)cs1)c1cccnc1 | 80.8 | 102.8 | – |
| O=C(Nc1nc(-c2ccccc2)cs1)C1CCCCC1 | 92.7 | 103.4 | – |
